In ChEMBL document CHEMBL4390681, “Novel allosteric covalent inhibitors of bifunctional Cryptosporidium hominis TS-DHFR from parasitic protozoa identified by virtual screening” (Bioorg Med Chem Lett, 2019) one finds inhibition and Ratio data, which are given here for one compound.

Each structure is given as a SMILES string. Changes are numbered by the printed parent chain. The source made the active and inactive calls. No cut-off for these calls is given here.

For test [1], the target named is T1, Dihydrofolate reductase (Homo sapiens) (UniProt P00374).
T1 sequence (whole entry): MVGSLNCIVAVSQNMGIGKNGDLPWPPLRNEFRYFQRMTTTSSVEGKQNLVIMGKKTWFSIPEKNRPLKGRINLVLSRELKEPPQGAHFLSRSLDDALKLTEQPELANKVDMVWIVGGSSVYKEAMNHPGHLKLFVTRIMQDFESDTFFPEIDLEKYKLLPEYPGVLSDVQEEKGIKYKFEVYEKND
As to the kind of experiment: Inhibition of human DHFR assessed as decrease in DHFR steady state activity at 500 uM using [3',5',7,9-3H]-H2folate as substrate preincubated for 16 hrs before NADPH addition incubated for 5 mins followed by substrate addition and measured after 5 mins by NADPH based radiometric chemical quench assay relative to control. In outline: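 Radiometric DHFR steady-state assay with human DHFR. Compound and enzyme were incubated for 16 h before the reaction was started. Percent inhibition was read relative to control.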

The test system of test [2] is Cryptosporidium hominis. Put plainly: Ratio of inhibition of recombinant Cryptosporidium hominis TS-DHFR Cys44Ser mutant expressed in Escherichia coli PA414 to inhibition of recombinant Cryptosporidium hominis TS-DHFR expressed in Escherichia coli PA414.
The test system of test [3] is T2, Bifunctional dihydrofolate reductase-thymidylate synthase (Cryptosporidium hominis), A0A0S4TER9 [C44S].
T2 sequence (whole entry): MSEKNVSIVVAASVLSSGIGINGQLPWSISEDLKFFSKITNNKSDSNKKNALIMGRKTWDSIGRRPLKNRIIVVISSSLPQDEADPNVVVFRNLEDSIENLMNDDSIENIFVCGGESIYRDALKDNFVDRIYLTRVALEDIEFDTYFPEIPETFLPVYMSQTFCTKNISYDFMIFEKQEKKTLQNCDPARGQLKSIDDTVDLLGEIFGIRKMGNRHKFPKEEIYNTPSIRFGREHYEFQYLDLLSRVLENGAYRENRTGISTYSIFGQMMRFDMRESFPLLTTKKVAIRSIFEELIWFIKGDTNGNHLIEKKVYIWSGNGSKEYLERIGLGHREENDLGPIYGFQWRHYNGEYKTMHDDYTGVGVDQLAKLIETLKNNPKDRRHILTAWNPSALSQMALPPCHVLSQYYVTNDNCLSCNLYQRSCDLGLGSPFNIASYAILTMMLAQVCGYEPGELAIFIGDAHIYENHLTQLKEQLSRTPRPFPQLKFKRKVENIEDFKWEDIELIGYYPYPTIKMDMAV
Put plainly: Inhibition of recombinant Cryptosporidium hominis TS-DHFR Cys44Ser mutant expressed in Escherichia coli PA414 assessed as reduction in DHFR steady state activity at 500 uM using [3',5',7,9-3H]-H2folate as substrate preincubated for 16 hrs before NADPH addition for 5 mins followed by substrate addition and measured after 5 mins by NADPH based radiometric chemical quench assay relative to control. In outline: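 Wild-type and Cys44Ser mutant ChTS-DHFR, each incubated 16 h with compound before the radiometric DHFR reaction was started. Read-out was percent DHFR activity.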

Test [4] has as its target T3, Bifunctional dihydrofolate reductase-thymidylate synthase (Cryptosporidium hominis) (UniProt A0A0S4TER9).
T3 sequence (whole entry): T2 sequence (whole entry) with S44C
Put plainly: Inhibition of recombinant Cryptosporidium hominis TS-DHFR expressed in Escherichia coli PA414 assessed as reduction in DHFR steady state activity at 500 uM using [3',5',7,9-3H]-H2folate as substrate preincubated for 1 hr to 72 hrs before NADPH addition for 5 mins followed by substrate addition and measured after 5 mins by NADPH based radiometric chemical quench assay relative to control. The note with it: TDE = time-dependent effect. The method, boiled down:
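Compound at 500 µM was incubated with ChTS-DHFR for 1 h, 16 h, 48 h or 72 h before the radiometric DHFR reaction was initiated, to follow time-dependent inhibition. The standard assay uses a 10 min incubation.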

For orientation: inhibition means the relative decrease from the control value, in per cent. For `Cc1ccc(C(=O)Nc2cccc(S)c2)c(O)c1`, the inhibition result in test [1] was “inactive”. Besides, in test [2], the Ratio stood at 2. The inhibition in test [3] is 38%; in test [4], “Tde”.
